DNMT1 block: human DNMT1 methyltransferase inhibitors, primary screen, biochemical, molecular beacon, fluorescence, HinP1I cleavage, uHTS; hit rate 0.83% among 360,000; inhibition (reported as % activation of signal), % at 10 µM; DNA (cytosine-5)-methyltransferase 1 (Homo sapiens), P26358; in the data active = inhibition above about 50%
NadD block: inhibitors of S. aureus NadD, primary screen, biochemical, colorimetric, uHTS; Nicotinate-nucleotide adenylyltransferase NadD (Staphylococcus aureus N315); purified NadD enzyme, colorimetric absorbance read-out; inhibition, % at 20 µM; hit rate 0.78% among 360,000; AID 602399, 2012; in the data active = inhibition above about 26%
Scp1 inh: Scp-1 phosphatase inhibitors, primary screen, biochemical, colorimetric, uHTS; AID 493091, 2011; Recombinant Scp1, phosphopeptide, malachite green phosphate absorbance; Carboxy-terminal domain RNA polymerase II polypeptide A small phosphatase 1 (Homo …; inhibition, % at 20 µM; hit rate 0.88% among 340,000;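 active = inhibition above about 50% at 20 µM, limit read from the data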;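 also: plate controls were DMSO wells with enzyme for no effect and wells lacking enzyme for full effect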
Target sequence (Q9GZU7 76-261 limits assumed): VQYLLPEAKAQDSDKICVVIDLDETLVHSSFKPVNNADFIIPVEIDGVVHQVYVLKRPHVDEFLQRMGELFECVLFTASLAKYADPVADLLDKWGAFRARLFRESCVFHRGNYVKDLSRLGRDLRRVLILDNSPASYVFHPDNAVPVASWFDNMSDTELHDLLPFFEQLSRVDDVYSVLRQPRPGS
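Test system: SCP-1 catalytic domain; Buffer or medium: Acidic Tris acetate buffer with magnesium and detergent; Also added: Phosphorylated 17-residue peptide substrate; Compound: single 20 µM dose, 1% DMSO; Schedule: enzyme reaction 45 min at room temperature, colour 5 min, stabilisation 30 min; Signal: Phosphate-binding colour reagent, absorbance read at 630 nm.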
LMPTP block: LMPTP phosphatase inhibitors, primary screen, biochemical, fluorescence intensity, uHTS. Low molecular weight phosphotyrosine protein phosphatase (Homo sapiens), P24666. recombinant LMPTP-A, OMFP fluorogenic substrate. inhibition, % at 20 µM. hit rate 0.22% among 360,000. AID 651560, 2012;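 active = compounds that cut the enzyme signal by at least half of the control window in the single-dose screen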;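 also: plate controls were DMSO wells with enzyme plus substrate for no effect and substrate without enzyme for full effect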
Target sequence (P24666 whole entry, looked up): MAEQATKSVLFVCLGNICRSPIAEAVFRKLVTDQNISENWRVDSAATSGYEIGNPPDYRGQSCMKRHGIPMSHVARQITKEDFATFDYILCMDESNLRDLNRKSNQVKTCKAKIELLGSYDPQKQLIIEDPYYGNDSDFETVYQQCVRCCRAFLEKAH
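test system = LMPTP-A | amount = 0.625 nM LMPTP-A final | reagent = fluorogenic phosphatase substrate OMFP at 400 µM final | incubation = 50 min at room temperature | benchmarks = no-enzyme low control, uninhibited high control | medium = Bis-Tris pH 6.0, DTT, detergent | signal = fluorescence intensity of OMFP turnover product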
SUMO1 PPI mod: modulators of SUMO1 protein-protein interactions, primary screen, biochemical, uHTS; SUMO1 binding to a labelled peptide, TR-FRET, 1 h; inhibition, % at 20 µM; hit rate 0.33% among 360,000; in the data active = inhibition above about 37%
Target sequence (P63165 whole entry, looked up): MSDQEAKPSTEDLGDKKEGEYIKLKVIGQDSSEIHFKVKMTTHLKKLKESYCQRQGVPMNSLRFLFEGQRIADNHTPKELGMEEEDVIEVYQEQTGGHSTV
STEP block: STEP phosphatase inhibitors, primary screen, biochemical, fluorescence intensity, uHTS | recombinant STEP, OMFP fluorogenic substrate | inhibition, % at 20 µM | hit rate 0.25% among 360,000;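 active = inhibition at 20 µM, scaled per plate between control wells, above about 37%, limit read from the data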;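 also: 0% = DMSO with enzyme and substrate and 100% = substrate only without enzyme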
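Material: STEP (striatal-enriched tyrosine phosphatase) enzyme, cell-free | Medium: 50 mM Bis-Tris pH 6.0 with 2.5 mM DTT and 0.005% Tween 20 | Read-out: Percent inhibition scaled to no-enzyme and uninhibited-enzyme controls, plate-pattern corrected | Signal: Fluorescence read at 480 nm ex / 540 nm em | Times: 20 min reaction, room temperature, in the dark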
Scp1 confirm: Scp-1 phosphatase inhibitors, retest, confirmation, biochemical, colorimetric, single concentration; shares compounds with Scp1 inh; recombinant SCP-1 catalytic domain, phosphate release, malachite green absorbance; inhibition, % at 20 µM; hit rate 61% among 2,500; AID 540281, 2011;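 also: plate controls were DMSO with enzyme for no effect and buffer wells lacking enzyme for full effect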
Scp-1 MG ctr: colorimetric readout interference by compounds, confirmation, artefact control for Scp-1 inhibitor project, biochemical, single concentration; shares compounds with Scp1 inh; Colorimetric interference counterscreen, malachite green absorbance 630 nm; apparent inhibition (interference), % at 20 µM; 2,500 tested, under 10 active; AID 540313, 2011;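 also: compounds added after enzyme reaction finished so only phosphate colour detection is probed; plate controls were DMSO wells with completed Scp-1 reaction for no effect and substrate wells lacking enzyme for full effect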
Scp1 DSF: Scp-1 binding by thermal shift, confirmation, orthogonal assay for Scp-1 inhibitor project, biophysical, differential scanning fluorimetry. AID 540329, 2011. thermal shift relative to vanadate control, % at 40 µM. hit rate 25% among 1,500. Recombinant SCP1, Sypro Orange thermal shift Tm. shares compounds with Scp1 inh;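 active = substances whose mean melting-temperature shift, as a percentage of the reference inhibitor's shift, reaches about 5.3%, limit read from the data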;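 also: 0% = Tm of DMSO wells and 100% = Tm with sodium orthovanadate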
* hit, by the source's call; . = no result shown. Only some compounds are listed: those with a hit (about 2.4% of all), similar ones and a draw of the others.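 The calls were made as follows, unless noted: active = inhibition of at least 30% at 20 µM; inactive = the rest.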

SMILES	DNMT1 block	NadD block	Scp1 inh	LMPTP block	SUMO1 PPI mod	STEP block	Scp1 confirm	Scp-1 MG ctr	Scp1 DSF
CC1CCCCC1NC(=O)c1ccc(CSc2nc3ccncc3[nH]2)cc1 (stereo not given)	0.3	-2.1	-9.1	14.9	0.7	2.0	.	.	.
Cc1ccc(C(C)C)cc1NC(=O)Nc1ccc([N+](=O)[O-])cc1	-6.0	-7.7	-17.5	5.7	-10.0	-0.8	.	.	.
COc1ccc(NC(=O)C(Sc2nnc3ccccn23)c2ccccc2)cc1Cl (stereo not given)	-19.5	3.3	6.2	-0.5	2.1	-0.5	.	.	.
Cc1ccc(NC(=O)c2cc(-c3ccc(C)c(C)c3O)n[nH]2)cc1C	15.4	-0.9	98.5*	19.6	14.3	12.0	66.9*	-4.9	7.5*
CCOC(=O)C1CCCN(C(=O)c2ccccc2SCCOC)C1 (stereo not given)	1.1	0.8	-3.7	-2.1	-1.7	-0.5	.	.	.
Cc1csc(NC(=O)CSc2sc3c(O)cc(=O)[nH]c3c2C#N)n1	43.2	5.8	68.0*	20.4	25.2	31.9	53.2*	-17.8	12.4*
O=C1OCCN1N=Cc1ccco1	2.8	-2.0	-6.7	-2.7	-7.0	-0.1	.	.	.
NS(=O)(=O)c1ccc(CCNC(=O)c2ccc3nccnc3c2)cc1	42.6	13.6	99.0*	55.0*	10.9	8.2	75.8*	-7.1	0.8
Cn1cnc(C(=O)N2CCc3ccccc3C2)c1C(=O)N1CCc2ccccc2C1	15.6	19.9	95.3*	-0.2	-3.1	-1.9	83.3*	-17.5	-11.7
COC(=O)C(CCSC)NC(=O)c1cn(-c2ccc(OC)cc2)c(=O)c2ccccc12 (stereo not given)	1.4	-0.4	2.7	-1.2	-3.3	-0.1	.	.	.
Cc1nnc(SCC(=O)Nc2nsc(-c3ccc(Cl)cc3)n2)s1	45.3	4.6	69.6*	2.9	-8.7	12.8	43.0*	-14.5	-9.4
O=[N+]([O-])c1nccn1CC(O)CO (stereo not given)	.	-4.1	.	-1.1	-9.4	.	.	.	.
O=C(N/N=C/c1ccc(OCc2ccccc2)cc1)c1ccncc1	2.4	0.0	-6.7	1.9	-9.6	-1.7	.	.	.
Cc1ccc(NC(=O)c2cccc(C(F)(F)F)c2)cc1NC(=O)c1[nH]cnc1C(N)=O	7.3	6.9	-5.2	-0.8	-5.2	0.2	.	.	.
Cc1nc(SCCO)c([N+](=O)[O-])[nH]1	-1.4	1.0	-7.3	0.6	-10.6	0.4	.	.	.
COc1ccc(OC)c(NC(=O)CN(C)CC(=O)Nc2ccccc2Cl)c1	-1.1	-0.4	58.5*	0.1	2.2	-2.1	7.3	-4.3	.
Cc1ccc(S(=O)(=O)Nc2csc(C)c2C(=O)O)cc1	.	.	60.8*	.	.	.	58.5*	-4.9	15.3*
COC(=O)c1c(C(=O)OC)c2ccncn2c1Cl	2.8	-1.4	1.1	0.5	0.8	-2.4	.	.	.
CC[n+]1c(/C=C(/C)SC)sc2ccccc21	2.0	-0.9	-10.7	0.1	-4.0	-1.8	.	.	.
O=C(Cc1cccs1)Nc1ccc(S(=O)(=O)N2CCCC2)cc1	37.2	2.3	59.0*	7.4	-1.7	5.0	75.2*	-6.8	6.1*
NNc1nccc(Nc2ccccc2C(=O)O)n1	2.0	5.8	66.2*	19.7	26.9	0.0	65.1*	-7.1	-0.1
CCn1ccnc1CN(C)C(=O)c1cc(COc2ccccc2SC)on1	-2.1	-2.3	-7.2	-1.5	6.9	-0.5	.	.	.
NC(=O)c1ccsc1NC(=O)COC(=O)/C=C/c1ccc([N+](=O)[O-])cc1	10.5	21.9	70.7*	64.0*	13.8	6.6	58.8*	-6.0	4.1
NC(=O)CC(NC(=O)c1ccc(Br)cc1)c1ccc(NCc2ccc(F)cc2)c([N+](=O)[O-])c1 (stereo not given)	28.1	6.3	-9.8	2.4	4.3	-1.2	.	.	.
O=C(Nc1cccc2nsnc12)c1ccc2c(c1)OCCO2	-11.3	-8.9	69.5*	-0.4	-20.3	1.8	-16.3	-16.2	.
SMILES	DNMT1 block	NadD block	Scp1 inh	LMPTP block	SUMO1 PPI mod	STEP block	Scp1 confirm	Scp-1 MG ctr	Scp1 DSF
CO[C@@]1(NC(=O)Cc2cccs2)C(=O)N2C(C(=O)O)=C(COC(N)=O)CS[C@@H]21	6.3	1.5	51.7*	-0.9	8.5	5.4	40.9*	-10.1	1.8
O=C(CSc1nnc(-c2ccco2)n1Cc1ccccc1)NC(=O)NCc1ccccc1	-0.3	5.0	-10.4	0.0	-0.3	-1.5	.	.	.
O=C(COC(=O)c1ccc(Br)o1)Nc1ccc2c(c1)OCCO2	-1.6	-6.3	-2.7	-0.5	-0.6	-3.1	.	.	.
CC(=O)Nc1ccc(-c2nnc(SCC(=O)n3c4c(c5ccccc53)CCCC4)n2C)cc1	1.2	-0.9	84.1*	-0.4	-0.3	4.5	7.5	3.1	.
Cc1cccc(COc2ccccc2C(=O)NC2CCC(O)CC2)c1 (stereo not given)	-0.3	-5.7	-0.4	-0.9	0.8	1.4	.	.	.
COc1cccc(NS(=O)(=O)c2cc3c(cc2C)N(C(C)=O)CCO3)c1	-0.8	-0.2	87.3*	-1.3	-1.3	2.3	-23.7	-20.3	.
Cc1ccc(C(C)C)c(OCC(=O)OCC(=O)c2c(N)n(C)c(=O)n(C)c2=O)c1	2.8	-6.5	-2.8	0.3	0.6	2.4	.	.	.
Nc1[nH]c(C(=O)c2ccccc2)c(-c2ccc(Br)cc2)c1C(=O)NCCc1c[nH]c2ccccc12	.	26.5	.	1.8	-1.0	.	.	.	.

Source: PubChem BioAssay (Sanford-Burnham Center for Chemical Genomics)
